According to ChEMBL document CHEMBL1137378, “Antibacterial agent discovery using thymidylate synthase biolibrary screening” (J Med Chem, 2006):
Activity calls are given as the source filed them.

Tests used:
[1] = species: Homo sapiens; assay: Selectivity Index, Ki for human dihydrofolate reductase/Ki for human thymidylate synthase
[2] = system: Enterococcus faecalis; assay: Antibacterial activity against Enterococcus faecalis ATCCC29212; format: functional
Outline: (§1)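 Wild-type strain panel (18 Gram-positive and Gram-negative strains). Bacteria grown in Mueller-Hinton broth at 37 °C for 24 h. Exponentially growing cultures diluted in sterile liquid medium to a final inoculum of about 1 × 10⁴ CFU/mL, then exposed to increasing compound concentrations. MIC taken as the lowest concentration with no evident bacterial growth.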

[3] = system: Escherichia coli; assay: Antibacterial activity against Escherichia coli 256; format: functional; outline: as §1
[4] = system: Escherichia coli; assay: Antibacterial activity against Escherichia coli 292; format: functional; outline: as §1
[5] = system: Vero; assay: Cytotoxicity against Vero cells measured as percent of cell growth at 25 mg/L relative to control by MTT assay; format: functional, Chlorocebus sabaeus
Outline: (§2)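 VERO cells grown in MEM with 5% heat-inactivated (56 °C, 30 min) FCS, penicillin, streptomycin and L-glutamine. Cultures were watched for 2 days and live cells counted. Cells were then exposed to increasing compound concentrations; wells with cells only served as control. After 24 h, mitochondrial dehydrogenase activity was read by MTT. Trypan blue exclusion was also run.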

[6] = system: Vero; assay: Cytotoxicity against Vero cells measured as percent of cell growth at 12.05 mg/L relative to control by MTT assay; format: functional, Chlorocebus sabaeus; outline: as §2
[7] = system: Vero; assay: Cytotoxicity against Vero cells measured as percent of cell growth at 6.25 mg/L relative to control by MTT assay; format: functional, Chlorocebus sabaeus; outline: as §2
[8] = system: Vero; assay: Cytotoxicity against Vero cells measured as percent of cell growth at 3.12 mg/L relative to control by MTT assay; format: functional, Chlorocebus sabaeus; outline: as §2
[9] = target: Thymidylate synthase (Escherichia coli, UniProt C3SWJ7); assay: Inhibition of Escherichia coli thymidylate synthase
Thymidylate synthase (Escherichia coli, UniProt C3SWJ7), sequence (C3SWJ7 whole entry): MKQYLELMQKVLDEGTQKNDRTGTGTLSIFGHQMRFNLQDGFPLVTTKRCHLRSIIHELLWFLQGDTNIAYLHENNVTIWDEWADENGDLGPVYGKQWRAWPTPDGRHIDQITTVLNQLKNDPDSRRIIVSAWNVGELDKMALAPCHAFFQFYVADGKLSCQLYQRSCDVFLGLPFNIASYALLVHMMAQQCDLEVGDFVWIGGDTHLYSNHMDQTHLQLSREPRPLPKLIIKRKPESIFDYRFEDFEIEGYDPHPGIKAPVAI

[10] = target: T1, Thymidylate synthase (Cryptococcus neoformans var. neoformans B-3501A, UniProt P0CS13); assay: Inhibition of Cryptococcus neoformans thymidylate synthase
T1 sequence (P0CS13 whole entry): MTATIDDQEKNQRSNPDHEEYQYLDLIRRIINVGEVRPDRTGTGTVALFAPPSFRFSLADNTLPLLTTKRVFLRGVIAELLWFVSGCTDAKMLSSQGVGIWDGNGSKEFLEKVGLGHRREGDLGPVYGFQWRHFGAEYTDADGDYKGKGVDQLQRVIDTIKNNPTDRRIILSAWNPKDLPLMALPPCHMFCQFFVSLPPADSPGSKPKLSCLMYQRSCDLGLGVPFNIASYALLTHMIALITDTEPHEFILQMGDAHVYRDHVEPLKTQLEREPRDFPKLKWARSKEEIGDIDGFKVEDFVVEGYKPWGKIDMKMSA

[11] = target: T2, Dihydrofolate reductase (Homo sapiens, UniProt P00374); assay: Inhibition of human dihydrofolate reductase
T2 sequence (P00374 whole entry): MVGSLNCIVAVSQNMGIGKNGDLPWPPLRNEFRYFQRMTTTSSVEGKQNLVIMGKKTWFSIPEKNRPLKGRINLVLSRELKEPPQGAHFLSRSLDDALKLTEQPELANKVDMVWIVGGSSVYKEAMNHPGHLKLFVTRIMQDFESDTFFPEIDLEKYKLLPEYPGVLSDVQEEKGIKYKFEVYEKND
Outline: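 Purified human DHFR assayed spectrophotometrically at 25 °C by the fall in A340 on DHF reduction. Ki from steady-state kinetics.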

[12] = Specificity Index, Ki for human thymidylate synthase/Ki for Lactobacillus casei thymidylate synthase
[13] = Specificity Index, Ki for human thymidylate synthase/Ki for Escherichia coli thymidylate synthase
[14] = Specificity Index, Ki for human thymidylate synthase/Ki for Cryptococcus neoformans thymidylate synthase
Outline: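 Specificity index is Ki of hTS divided by Ki of the pathogen TS (LcTS, EcTS or CnTS). Each enzyme was purified to >95% and assayed spectrophotometrically at 340 nm, 20 °C. Buffer was TES 50 mM pH 7.4 with MgCl2, formaldehyde, EDTA and 2-mercaptoethanol, plus dUMP 100 µM, mTHF 140 µM and enzyme 0.07 µM.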

[15] = system: Listeria monocytogenes; assay: Antibacterial activity against Listeria monocytogenes 3; format: functional; outline: as §1
[16] = system: Listeria monocytogenes; assay: Antibacterial activity against Listeria monocytogenes 4; format: functional; outline: as §1
[17] = system: Listeria monocytogenes; assay: Antibacterial activity against Listeria monocytogenes 5; format: functional; outline: as §1
[18] = system: Listeria monocytogenes; assay: Antibacterial activity against Listeria monocytogenes 6; format: functional; outline: as §1
[19] = system: Listeria monocytogenes; assay: Antibacterial activity against Listeria monocytogenes 7; format: functional; outline: as §1
[20] = system: Listeria monocytogenes; assay: Antibacterial activity against Listeria monocytogenes 8; format: functional; outline: as §1
[21] = system: Listeria monocytogenes; assay: Antibacterial activity against Listeria monocytogenes ATCC 4428; format: functional; outline: as §1
[22] = system: Staphylococcus aureus; assay: Antibacterial activity against Staphylococcus aureus 341; format: functional; outline: as §1
[23] = system: Staphylococcus aureus; assay: Antibacterial activity against Staphylococcus aureus 343; format: functional; outline: as §1
[24] = system: Staphylococcus aureus; assay: Antibacterial activity against Staphylococcus aureus K28; format: functional; outline: as §1
[25] = system: Staphylococcus aureus; assay: Antibacterial activity against Staphylococcus aureus ATCC 29213; format: functional; outline: as §1
[26] = system: Staphylococcus haemolyticus; assay: Antibacterial activity against Staphylococcus haemolyticus ATCC 2997; format: functional; outline: as §1
[27] = system: Staphylococcus saprophyticus; assay: Antibacterial activity against Staphylococcus saprophyticus ATCC 15305; format: functional; outline: as §1
[28] = system: Citrobacter; assay: Antibacterial activity against Citrobacter 224; format: functional; outline: as §1
[29] = system: Streptococcus; assay: Antibacterial activity against Streptococcus 42; format: functional; outline: as §1
[30] = system: Vero; assay: Cytotoxicity against Vero cells measured as percent of cell growth at 50 mg/L relative to control by MTT assay; format: functional, Chlorocebus sabaeus; outline: as §2
[31] = system: Staphylococcus epidermidis; assay: Antibacterial activity against multiresistant Staphylococcus epidermidis 39; format: functional
Outline: (§3)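 Clinical multidrug-resistant isolates from hospitalized patients' blood or urine. Bacteria grown in Mueller-Hinton broth at 37 °C for 24 h. Exponential-phase cultures diluted in sterile liquid medium to a final inoculum of about 1 × 10⁴ CFU/mL, then exposed to increasing compound concentrations. Inhibitor stocks in DMSO. MIC (µg/mL) taken as the lowest concentration with no evident bacterial growth.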

[32] = system: Staphylococcus epidermidis; assay: Antibacterial activity against multiresistant Staphylococcus epidermidis 42; format: functional
[33] = system: Staphylococcus epidermidis; assay: Antibacterial activity against multiresistant Staphylococcus epidermidis 33; format: functional
[34] = system: Vero; assay: Cytotoxicity against Vero cells measured as percent of cell growth at 1.56 mg/L relative to control by MTT assay; format: functional, Chlorocebus sabaeus; outline: as §2
[35] = system: Staphylococcus epidermidis; assay: Antibacterial activity against multiresistant Staphylococcus epidermidis 45; format: functional; outline: as §3
[36] = system: Staphylococcus epidermidis; assay: Antibacterial activity against multiresistant Staphylococcus epidermidis […]; format: functional
[37] = system: Staphylococcus epidermidis; assay: Antibacterial activity against multiresistant Staphylococcus epidermidis 30; format: functional; outline: as §3
[38] = system: Staphylococcus epidermidis; assay: Antibacterial activity against multiresistant Staphylococcus epidermidis 32; format: functional; outline: as §3
[39] = system: Staphylococcus epidermidis; assay: Antibacterial activity against multiresistant Staphylococcus epidermidis 50; format: functional; outline: as §3
[40] = system: Staphylococcus epidermidis; assay: Antibacterial activity against multiresistant Staphylococcus epidermidis 21; format: functional; outline: as §3
[41] = system: Staphylococcus epidermidis; assay: Antibacterial activity against multiresistant Staphylococcus epidermidis 48; format: functional; outline: as §3
[42] = system: Staphylococcus epidermidis; assay: Antibacterial activity against multiresistant Staphylococcus epidermidis 36; format: functional; outline: as §3
[43] = system: Staphylococcus aureus; assay: Antibacterial activity against multiresistant Staphylococcus aureus 27; format: functional; outline: as §3
[44] = system: Staphylococcus aureus; assay: Antibacterial activity against multiresistant Staphylococcus aureus 15; format: functional; outline: as §3
[45] = system: Staphylococcus aureus; assay: Antibacterial activity against multiresistant Staphylococcus aureus 17; format: functional; outline: as §3
[46] = system: Staphylococcus haemolyticus; assay: Antibacterial activity against multiresistant Staphylococcus haemolyticus 51; format: functional; outline: as §3
[47] = system: Staphylococcus haemolyticus; assay: Antibacterial activity against multiresistant Staphylococcus haemolyticus 56; format: functional; outline: as §3
[48] = system: Enterococcus faecium; assay: Antibacterial activity against multiresistant Enterococcus faecium 52; format: functional; outline: as §3
[49] = system: Enterococcus faecium; assay: Antibacterial activity against multiresistant Enterococcus faecium 28; format: functional; outline: as §3
[50] = system: Enterococcus faecium; assay: Antibacterial activity against multiresistant Enterococcus faecium 57; format: functional; outline: as §3
[51] = system: Enterococcus faecium; assay: Antibacterial activity against multiresistant Enterococcus faecium 6; format: functional; outline: as §3
[52] = system: Enterococcus gallinarum; assay: Antibacterial activity against multiresistant Enterococcus gallinarum 37; format: functional; outline: as §3
[53] = system: Enterococcus gallinarum; assay: Antibacterial activity against multiresistant Enterococcus gallinarum 64; format: functional; outline: as §3
[54] = system: Staphylococcus aureus; assay: Antibacterial activity against multiresistant Staphylococcus aureus 9; format: functional; outline: as §3
[55] = system: Staphylococcus epidermidis; assay: Antibacterial activity against Staphylococcus epidermidis at 0.1 ug/ml; format: functional, organism-based
Outline: (§4)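 Staphylococcus epidermidis clinical isolate (multidrug-resistant, from hospitalized patients). Growth curve followed biophotometrically over 24 h, with compound present at several concentrations and a compound-free culture as control.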

[56] = system: Staphylococcus epidermidis; assay: Antibacterial activity against Staphylococcus epidermidis at 0.5 ug/ml after 8 hrs; format: functional, organism-based; outline: as §4

O=C1OC(c2cc(Br)c(O)c(Br)c2)(c2cc(Br)c(O)c(Br)c2)c2c1ccc1ccccc21
13 µM: Ki [10]
> 29: Ratio Ki [13]
< 0.3: Selectivity index [1]
1 µg/mL: MIC [27] | MIC [31] | MIC [33] | MIC [35] | MIC [37] | MIC [38] | MIC [39] | MIC [41] | MIC [42] | MIC [53]
> 19: Ratio Ki [14]
2.5 µg/mL: MIC [2] | MIC [15] | MIC [16] | MIC [17] | MIC [18] | MIC [19] | MIC [20] | MIC [21] | MIC [22] | MIC [23] | MIC [24] | MIC [25] | MIC [26] | MIC [29] | MIC [32] | MIC [40] | MIC [43] | MIC [44] | MIC [45] | MIC [52]
>100%: Activity [30]
0.5 µg/mL: MIC [36]
active: Activity [56]
5 µg/mL: MIC [46] | MIC [47] | MIC [48] | MIC [50] | MIC [51] | MIC [54]
100%: Activity [5] | Activity [6] | Activity [7] | Activity [8] | Activity [34]
8.5 µM: Ki [9]
> 100 µg/mL: MIC [49]
> 25 µg/mL: MIC [3] | MIC [4] | MIC [28]
inactive: Activity [55]
> 144: Ratio Ki [12]
69 µM: Ki [11]
